# Assay results: ChEMBL document CHEMBL4251662, “Alkyl indole-based cannabinoid type 2 receptor tools: Exploration of linker and fluorophore attachment” (Eur J Med Chem, 2018)
# pEC50, pIC50, pKi: −log10 of the molar value. Activity calls are given as the source filed them. The calls are words filed in the database; no cut-off is given here.
# Columns and labels:
# [1] = target: T1, Cannabinoid receptor 1 (Homo sapiens, UniProt P21554); assay: Displacement of [3H]CP55,940 from N-terminal HA-tagged human CB1 receptor expressed in HEK293 cell membranes after 1 hr by microbeta scintillation counting method; details: read-out: Ki
# [2] = target: T2, Cannabinoid receptor 2 (Homo sapiens, UniProt P34972); assay: Displacement of [3H]CP55,940 from N-terminal HA-tagged human CB2 receptor expressed in HEK293 cell membranes at 10 uM after 1 hr by microbeta scintillation counting method relative to control
# Procedure, shortened: (§1)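 Single-point competition screen against [3H]CP55,940 in HEK293 cells over-expressing 3HA-tagged hCB2 or hCB1. Compounds giving more than 50% displacement went on to full concentration-response curves.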
# [3] = target: T2, Cannabinoid receptor 2; assay: Displacement of [3H]CP55,940 from N-terminal HA-tagged human CB2 receptor expressed in HEK293 cell membranes after 1 hr by microbeta scintillation counting method; details: read-out: Ki
# [4] = test system: HEK293; assay: Effect on forskolin-stimulated cAMP level in HEK293 cells at 1 uM by BRET assay relative to control; assay type: ADME, cell-based; details: human, hek293, 1 µM
# Procedure, shortened: (§2)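 Wild-type HEK293 cells lacking transfected receptor, tested at 10 µM and 1 µM. Forskolin-stimulated cAMP measured by BRET as a check that responses are receptor-mediated.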
# [5] = test system: HEK293; assay: Effect on forskolin-stimulated cAMP level in HEK293 cells at 10 uM by BRET assay relative to control; assay type: ADME, cell-based; details: human, hek293, 10 µM; procedure, shortened: as §2
# [6] = target: T1, Cannabinoid receptor 1; assay: Activity at N-terminal HA-tagged human CB1 receptor expressed in HEK293 cells transfected with YFP-Epac-RLuc assessed as effect on forskolin-stimulated cAMP level by BRET assay; assay type: functional, cell-based
# Procedure, shortened: (§3)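 BRET cAMP biosensor read-out in HEK293 cells expressing HA-tagged human CB1 or CB2, with forskolin stimulation (5 µM). Concentration-response curves; area-under-curve values normalised to forskolin alone = 100% and basal = 0%. EC50 taken for agonists and IC50 for inverse agonists. Mean of at least three independent experiments, each point in duplicate.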
# [7] = target: T1, Cannabinoid receptor 1; assay: Displacement of [3H]CP55,940 from N-terminal HA-tagged human CB1 receptor expressed in HEK293 cell membranes at 10 uM after 1 hr by microbeta scintillation counting method relative to control; procedure, shortened: as §1
# [8] = target: T2, Cannabinoid receptor 2; assay: Inverse agonist activity at N-terminal HA-tagged human CB2 receptor expressed in HEK293 cells transfected with YFP-Epac-RLuc assessed as increase in forskolin-stimulated cAMP level at 10 uM by BRET assay; assay type: functional, cell-based
# [9] = target: T2, Cannabinoid receptor 2; assay: Inverse agonist activity at N-terminal HA-tagged human CB2 receptor expressed in HEK293 cells transfected with YFP-Epac-RLuc assessed as increase in forskolin-stimulated cAMP level by BRET assay relative to control; assay type: functional, cell-based; procedure, shortened: as §3
# [10] = target: T1, Cannabinoid receptor 1; assay: Activity at N-terminal HA-tagged human CB1 receptor expressed in HEK293 cells transfected with YFP-Epac-RLuc assessed as effect on forskolin-stimulated cAMP level by BRET assay relative to control; assay type: functional, cell-based; procedure, shortened: as §3
# [11] = target: T2, Cannabinoid receptor 2; assay: Inverse agonist activity at N-terminal HA-tagged human CB2 receptor expressed in HEK293 cells transfected with YFP-Epac-RLuc assessed as increase in forskolin-stimulated cAMP level by BRET assay; assay type: functional, cell-based; procedure, shortened: as §3
# [12] = target: T2, Cannabinoid receptor 2; assay: Agonist activity at N-terminal HA-tagged human CB2 receptor expressed in HEK293 cells transfected with YFP-Epac-RLuc assessed as decrease in forskolin-stimulated cAMP level by BRET assay relative to control; assay type: functional, cell-based; procedure, shortened: as §3
# [13] = target: T2, Cannabinoid receptor 2; assay: Agonist activity at N-terminal HA-tagged human CB2 receptor expressed in HEK293 cells transfected with YFP-Epac-RLuc assessed as decrease in forskolin-stimulated cAMP level by BRET assay; assay type: functional, cell-based; procedure, shortened: as §3
# [14] = target: T1, Cannabinoid receptor 1; assay: Agonist activity at N-terminal HA-tagged human CB1 receptor expressed in HEK293 cells transfected with YFP-Epac-RLuc assessed as decrease in forskolin-stimulated cAMP level by BRET assay relative to control; assay type: functional, cell-based; procedure, shortened: as §3
# [15] = target: Proprotein convertase subtilisin/kexin type 9 (Homo sapiens) (UniProt Q8NBP7); assay: Inhibition of PCSK9 (unknown origin)
# [16] = target: T3, Nicotinamide N-methyltransferase (Homo sapiens) (UniProt P40261); assay: Inhibition of NNMT (unknown origin)
# T3 sequence (whole entry): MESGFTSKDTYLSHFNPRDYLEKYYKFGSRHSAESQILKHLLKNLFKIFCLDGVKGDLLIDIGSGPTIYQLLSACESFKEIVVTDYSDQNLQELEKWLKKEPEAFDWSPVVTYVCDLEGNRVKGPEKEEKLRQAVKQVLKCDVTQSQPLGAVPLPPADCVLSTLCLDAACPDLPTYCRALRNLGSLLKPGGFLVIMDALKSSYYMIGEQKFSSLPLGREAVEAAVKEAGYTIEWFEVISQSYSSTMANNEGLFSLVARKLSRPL
# [17] = target: T4, Potassium voltage-gated channel subfamily KQT member 3 (Homo sapiens) (UniProt O43525); assay: Agonist activity at KCNQ3 (unknown origin)
# T4 sequence (whole entry): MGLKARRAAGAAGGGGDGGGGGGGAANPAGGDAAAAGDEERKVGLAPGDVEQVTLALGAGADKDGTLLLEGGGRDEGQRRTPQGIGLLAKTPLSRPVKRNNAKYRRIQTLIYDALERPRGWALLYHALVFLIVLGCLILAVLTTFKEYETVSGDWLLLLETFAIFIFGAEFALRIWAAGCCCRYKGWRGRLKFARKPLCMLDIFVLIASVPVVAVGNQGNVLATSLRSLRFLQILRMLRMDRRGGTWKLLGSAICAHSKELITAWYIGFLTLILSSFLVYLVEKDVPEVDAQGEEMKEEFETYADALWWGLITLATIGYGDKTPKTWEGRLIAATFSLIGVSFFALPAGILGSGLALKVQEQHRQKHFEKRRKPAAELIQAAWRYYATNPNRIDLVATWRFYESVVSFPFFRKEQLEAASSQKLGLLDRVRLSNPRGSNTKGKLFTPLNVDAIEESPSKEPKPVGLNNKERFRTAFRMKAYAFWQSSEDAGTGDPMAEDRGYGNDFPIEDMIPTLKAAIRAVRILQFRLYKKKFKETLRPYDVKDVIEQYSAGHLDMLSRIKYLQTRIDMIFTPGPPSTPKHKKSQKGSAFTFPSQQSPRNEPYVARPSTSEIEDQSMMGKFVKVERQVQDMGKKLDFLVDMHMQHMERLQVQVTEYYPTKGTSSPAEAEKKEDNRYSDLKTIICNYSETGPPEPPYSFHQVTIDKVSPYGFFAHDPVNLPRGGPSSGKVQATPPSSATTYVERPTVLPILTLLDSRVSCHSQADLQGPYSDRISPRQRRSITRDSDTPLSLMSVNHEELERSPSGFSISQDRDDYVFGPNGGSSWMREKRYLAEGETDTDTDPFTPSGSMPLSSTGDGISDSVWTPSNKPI
# [18] = test system: Leishmania donovani; assay: Growth inhibition of Leishmania donovani; assay type: functional, organism-based
# [19] = target: T2, Cannabinoid receptor 2; assay: Agonist activity at N-terminal HA-tagged human CB2 receptor expressed in HEK293 cells transfected with YFP-Epac-RLuc assessed as decrease in forskolin-stimulated cAMP level at 10 uM by BRET assay; assay type: functional, cell-based
# Procedure, shortened: (§4)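 Single-concentration screen at 10 µM in CB receptor-expressing HEK293 cells, run with and without CP55,940 as reference agonist. Forskolin-stimulated cAMP read by BRET biosensor. A fall in cAMP is scored as agonism and a rise as inverse agonism.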
# [20] = target: Interleukin-17A (Homo sapiens) (UniProt Q16552); assay: Inhibition of IL-17 (unknown origin) assessed as disruption of IL-17 protein-protein interaction
# [21] = target: T1, Cannabinoid receptor 1; assay: Agonist activity at N-terminal HA-tagged human CB1 receptor expressed in HEK293 cells transfected with YFP-Epac-RLuc assessed as decrease in forskolin-stimulated cAMP level by BRET assay; assay type: functional, cell-based; procedure, shortened: as §3
# [22] = target: T5, Free fatty acid receptor 4 (Homo sapiens) (UniProt Q5NUL3); assay: Agonist activity at GPR120 (unknown origin); assay type: functional
# T5 sequence (whole entry): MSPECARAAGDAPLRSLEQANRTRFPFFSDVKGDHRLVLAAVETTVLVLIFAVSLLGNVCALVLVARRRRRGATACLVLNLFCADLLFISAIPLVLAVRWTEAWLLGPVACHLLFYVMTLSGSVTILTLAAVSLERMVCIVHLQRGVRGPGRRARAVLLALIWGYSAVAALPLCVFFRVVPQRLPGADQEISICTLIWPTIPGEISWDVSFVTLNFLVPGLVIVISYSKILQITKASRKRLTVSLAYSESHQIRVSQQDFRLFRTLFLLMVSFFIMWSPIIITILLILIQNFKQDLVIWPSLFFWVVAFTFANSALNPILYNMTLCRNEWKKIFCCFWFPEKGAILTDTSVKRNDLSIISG
# [23] = target: Potassium voltage-gated channel subfamily KQT member 2 (Homo sapiens) (UniProt O43526); assay: Agonist activity at KCNQ2 (unknown origin)
# [24] = target: T1, Cannabinoid receptor 1; assay: Agonist activity at N-terminal HA-tagged human CB1 receptor expressed in HEK293 cells transfected with YFP-Epac-RLuc assessed as decrease in forskolin-stimulated cAMP level at 10 uM by BRET assay; assay type: functional, cell-based; procedure, shortened: as §4
# [25] = target: T2, Cannabinoid receptor 2; assay: Activity at N-terminal HA-tagged human CB2 receptor expressed in HEK293 cells transfected with YFP-Epac-RLuc assessed as effect on forskolin-stimulated cAMP level by BRET assay; assay type: functional, cell-based; procedure, shortened: as §3
# [26] = target: T2, Cannabinoid receptor 2; assay: Activity at N-terminal HA-tagged human CB2 receptor expressed in HEK293 cells transfected with YFP-Epac-RLuc assessed as effect on forskolin-stimulated cAMP level by BRET assay relative to control; assay type: functional, cell-based; procedure, shortened: as §3
# T2 sequence (P34972 whole entry): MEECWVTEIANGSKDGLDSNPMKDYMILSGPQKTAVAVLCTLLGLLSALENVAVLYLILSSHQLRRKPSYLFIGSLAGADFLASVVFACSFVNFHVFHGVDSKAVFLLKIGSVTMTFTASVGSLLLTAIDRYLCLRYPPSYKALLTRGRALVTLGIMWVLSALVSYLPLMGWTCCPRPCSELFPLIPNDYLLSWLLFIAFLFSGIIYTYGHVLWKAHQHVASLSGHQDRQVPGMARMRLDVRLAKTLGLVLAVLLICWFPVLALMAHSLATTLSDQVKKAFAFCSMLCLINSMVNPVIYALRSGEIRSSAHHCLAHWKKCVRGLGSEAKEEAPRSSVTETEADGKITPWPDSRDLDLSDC
# Sequence of Potassium voltage-gated channel subfamily KQT member 2 (Homo sapiens) (O43526 whole entry): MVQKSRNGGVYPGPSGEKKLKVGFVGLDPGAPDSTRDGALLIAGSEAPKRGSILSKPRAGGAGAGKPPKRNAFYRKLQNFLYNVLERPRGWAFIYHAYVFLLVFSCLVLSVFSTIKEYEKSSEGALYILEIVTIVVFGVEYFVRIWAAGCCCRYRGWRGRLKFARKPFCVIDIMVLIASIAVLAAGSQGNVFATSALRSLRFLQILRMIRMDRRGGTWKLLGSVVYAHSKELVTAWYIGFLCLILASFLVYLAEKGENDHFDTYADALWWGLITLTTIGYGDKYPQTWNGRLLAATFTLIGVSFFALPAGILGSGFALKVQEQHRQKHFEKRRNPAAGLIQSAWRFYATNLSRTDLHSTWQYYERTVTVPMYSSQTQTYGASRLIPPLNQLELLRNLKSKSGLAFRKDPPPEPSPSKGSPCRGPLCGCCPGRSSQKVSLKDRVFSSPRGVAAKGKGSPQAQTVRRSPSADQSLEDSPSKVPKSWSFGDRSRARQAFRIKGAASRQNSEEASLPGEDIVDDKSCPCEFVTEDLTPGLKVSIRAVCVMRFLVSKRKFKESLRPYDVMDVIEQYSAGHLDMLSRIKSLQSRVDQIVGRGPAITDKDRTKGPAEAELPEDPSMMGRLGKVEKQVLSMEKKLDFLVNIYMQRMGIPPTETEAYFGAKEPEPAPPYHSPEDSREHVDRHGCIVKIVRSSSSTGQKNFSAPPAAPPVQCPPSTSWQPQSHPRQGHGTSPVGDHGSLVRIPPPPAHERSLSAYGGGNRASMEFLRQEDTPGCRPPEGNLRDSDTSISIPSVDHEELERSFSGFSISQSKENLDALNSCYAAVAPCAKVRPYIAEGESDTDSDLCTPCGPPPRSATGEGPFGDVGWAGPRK
# Sequence of Proprotein convertase subtilisin/kexin type 9 (Homo sapiens) (Q8NBP7 31-152 limits assumed): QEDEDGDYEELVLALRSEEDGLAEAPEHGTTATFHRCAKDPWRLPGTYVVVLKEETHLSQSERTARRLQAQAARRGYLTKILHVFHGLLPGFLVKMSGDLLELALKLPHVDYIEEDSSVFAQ
# Sequence of Proprotein convertase subtilisin/kexin type 9 (Homo sapiens) (Q8NBP7 153-692 limits assumed): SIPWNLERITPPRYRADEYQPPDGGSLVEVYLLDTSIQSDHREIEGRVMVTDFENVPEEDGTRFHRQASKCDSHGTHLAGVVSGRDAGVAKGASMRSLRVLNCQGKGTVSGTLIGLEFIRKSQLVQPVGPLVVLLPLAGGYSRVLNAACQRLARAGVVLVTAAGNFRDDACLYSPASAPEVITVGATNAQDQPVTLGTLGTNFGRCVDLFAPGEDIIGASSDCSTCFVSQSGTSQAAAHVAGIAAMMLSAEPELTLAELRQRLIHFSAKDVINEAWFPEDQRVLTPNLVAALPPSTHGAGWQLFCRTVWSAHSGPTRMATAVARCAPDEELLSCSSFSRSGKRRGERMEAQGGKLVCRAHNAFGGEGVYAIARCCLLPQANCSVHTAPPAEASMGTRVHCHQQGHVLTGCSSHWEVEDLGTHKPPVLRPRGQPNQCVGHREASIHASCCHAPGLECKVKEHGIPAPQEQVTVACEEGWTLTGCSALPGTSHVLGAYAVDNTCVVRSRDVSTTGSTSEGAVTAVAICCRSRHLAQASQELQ
# Sequence of Interleukin-17A (Homo sapiens) (Q16552 whole entry): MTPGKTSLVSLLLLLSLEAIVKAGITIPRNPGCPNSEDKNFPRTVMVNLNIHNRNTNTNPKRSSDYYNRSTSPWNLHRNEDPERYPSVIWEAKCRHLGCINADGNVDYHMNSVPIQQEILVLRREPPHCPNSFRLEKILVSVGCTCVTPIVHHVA
# T1 sequence (P21554 whole entry): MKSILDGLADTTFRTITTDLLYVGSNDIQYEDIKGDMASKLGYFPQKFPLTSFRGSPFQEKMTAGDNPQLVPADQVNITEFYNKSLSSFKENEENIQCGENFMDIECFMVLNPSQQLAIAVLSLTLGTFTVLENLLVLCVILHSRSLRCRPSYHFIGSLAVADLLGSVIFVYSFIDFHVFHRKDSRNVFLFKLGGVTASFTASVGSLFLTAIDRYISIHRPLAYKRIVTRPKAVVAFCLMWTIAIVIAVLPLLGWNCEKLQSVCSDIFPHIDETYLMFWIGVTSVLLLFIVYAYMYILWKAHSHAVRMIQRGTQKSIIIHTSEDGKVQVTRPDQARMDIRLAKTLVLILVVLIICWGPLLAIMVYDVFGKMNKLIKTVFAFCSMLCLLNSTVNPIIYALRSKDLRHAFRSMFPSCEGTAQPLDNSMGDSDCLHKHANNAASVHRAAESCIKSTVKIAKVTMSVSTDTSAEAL
Structure (SMILES),pKi [1],inhibition [2],pKi [3],Activity [4],Activity [5],Activity [6],inhibition [7],Activity [8],Emax [9],Emax [10],pIC50 [11],Emax [14],inhibition [15],inhibition [16],Activity [17],growth inhibition (GI) [18],inhibition [20],pEC50 [21],Activity [22],Activity [23],also measured
CCCOc1cccc2c(C(=O)c3ccc(OC)cc3)cn(CC3CCOCC3)c12,6.30,> 50%,8.24,105.4%,133.9%,inactive,> 50%,Active,263%,inactive,7.51,–,–,–,–,–,–,–,–,–,–
COc1ccc(C(=O)c2cn(CC3CCOCC3)c3ccc(O)cc23)cc1,5.85,> 50%,6.92,105.5%,109.6%,–,> 50%,–,–,–,–,62.2%,inactive,inactive,inactive,inactive,inactive,7.20,inactive,inactive,Emax [12]: 65.7%; pEC50 [13]: 8.36; Activity [19]: Active; Activity [24]: Active
Cc1ccc(Cn2nc(C(=O)N[C@@H]3C(C)(C)[C@@H]4CC[C@@]3(C)C4)cc2-c2ccc(Cl)c(C)c2)cc1,–,–,–,99.8%,94.5%,inactive,–,–,212%,inactive,–,–,–,–,–,–,–,–,–,–,–
CCCOc1ccc2c(c1)c(C(=O)c1ccc(OC)cc1)cn2CC1CCOCC1,5.34,> 50%,5.87,95%,127.6%,inactive,> 50%,–,–,inactive,–,–,inactive,inactive,inactive,inactive,inactive,–,inactive,inactive,Activity [25]: inactive; Emax [26]: inactive
COc1ccc(C(=O)c2cn(CC3CCOCC3)c3c(O)cccc23)cc1,5.45,> 50%,7.27,104.3%,135.3%,–,> 50%,Active,190%,–,6.57,64.3%,inactive,inactive,inactive,inactive,inactive,6.20,inactive,inactive,Activity [24]: Active
